Measurements: PubChem BioAssay
Inconclusive results are not listed. Calls of active or inactive are those of the source.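 Rule for the calls, unless noted: active = cell viability at or below a set limit in both duplicate runs, the limit being the all-compound median minus 4 SD (cut at about 23% in these data, passing the limit was not always enough); inconclusive = no clear call, values can overlap the other calls; inactive = the rest.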

What was measured:
[1] = S. cerevisiae growth inhibition in permissive medium (OD615), pilot counter-assay for S. cerevisiae lifespan shortening project, permissive growth control (AID 705;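 active = growth inhibition above 25% in both replicates, a cutoff set 3 SD above the mean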); settings: OD615, 24 h, at 10 µM, active compounds read high
How it was run: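 System: Engineered DeaD yeast | Buffer or medium: SC raffinose/galactose permissive medium | Doses: 10 µM single dose, 0.25% DMSO | Times: 24 h exposure, 30 °C | Measured by: OD615 turbidity read | Read-out: Yeast growth inhibition indicated by reduced 24 h OD615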

[2] = S. cerevisiae growth inhibition in restrictive medium, OD615, pilot screen, restrictive growth control, yeast lifespan reduction project (AID 706;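 active = growth inhibition above a set limit, 3 SD over mean compound inhibition, in both replicates, cut at about 43% in these data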;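 note: modified DeaD lifespan yeast strain shifted to restrictive glucose medium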); settings: OD615, 48 h, at 10 µM, active compounds read high
How it was run: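 Assay system: engineered S. cerevisiae DeaD strain; Buffer or medium: CSMM-D glucose medium; Dosing: 10 µM compound, 0.25% DMSO; Times: cell pre-growth 4 h, compound exposure 48 h, 30 °C; Detection: absorbance (optical density) measured at 615 nm.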

[3] = doxorubicin toxicity protection in MRP-1 cells – H69AR cells, CellTiter-Glo, duplicate, MRP-1 activator project, pilot screen (AID 807;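 active = viability increase at or above a cutoff of the median across tested compounds plus 3 SD, cut at about 8.5% in these data, passing the limit was not always enough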;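 note: compound pretreatment 18-22 h then 72 h combined with doxorubicin; 0% = doxorubicin alone and 100% = vehicle without doxorubicin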); settings: H69AR viability with doxorubicin, CellTiter-Glo luminescence; at 10 µM; active compounds read high
[4] = viability of HCT116 without oncogenic beta-catenin – human colon tumor cells, pilot screen (AID 823); settings: HCT116 beta-catenin knockout viability, CellTiter-Glo, 60 h; at 10 µM; active compounds read low;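 note: 0% = wells killed by 20 µM Hyamine and 100% = untreated DMSO cell wells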
[5] = viability of PTEN-null HCT116 cells – cell-based, HCT116 clonal line, CellTiter-Glo, pilot screen (AID 824;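 active = viability at or below 27.92% in each of two runs, the all-compound median minus 4 SD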;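 note: 0% = 20 µM Hyamine control and 100% = vehicle cell control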); settings: HCT116 PTEN-deleted viability, 60 h, at 10 µM, active compounds read low
[6] = RAM pathway blockade in budding yeast – dse1pr::URA3 reporter, 5-FOA selection, pilot screen (AID 869;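 active = inhibition over a set limit, the all-compound mean plus 3 SD, in both replicate runs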;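 note: 0% = DMSO wells with no growth and 100% = 10 µM 1-NA-PP1 with full growth; RAM network block rescues cells from 5-FOA so hits raise OD615 growth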); settings: S. cerevisiae dse1pr::URA3 5-FOA growth, OD615, 2 d; at 10 µM; active compounds read high; strain carries analog-sensitive mutant Cbk1 kinase
[7] = RAM signaling pathway blockade in yeast – S. cerevisiae, Pdr1DBD-CYC8 efflux-inhibited sensitized strain, primary screen (AID 1298;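 active = RAM network inhibition above 8.4% in each of two replicates, 3 SD over the compound average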;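 note: 0% = DMSO untreated cells without growth and 100% = 10 µM 1-NA-PP1 full growth; higher means more yeast growth rescued from 5-FOA killing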); settings: S. cerevisiae cbk1-as DSE1-URA3 strain, 5-FOA growth OD615, 2 d; at 50 µM; active compounds read high

O=C(O)CC1C(=O)NCCN1Cc1ccc(F)c(F)c1 (configuration not stated)
inactive: growth inhibition [1] -11.2% | growth inhibition [2] 3.21% | viability increase [3] -1.31% | viability [4] 99.4% | viability [5] 88.2% | inhibition [6] 3.32% | RAM network inhibition [7] -0.21%

Cn1c(SCC(=O)N2CCCCC2)nc2c([nH]c3ccccc32)c1=O
inactive: growth inhibition [1] -3.83% | growth inhibition [2] -3.68% | viability increase [3] -6.06% | viability [4] 61.4% | viability [5] 44% | inhibition [6] 2.85% | RAM network inhibition [7] 4.75%

O=C(O)CC1(Cc2nc(-c3cccs3)no2)CCCC1
inactive: growth inhibition [1] 5.79% | growth inhibition [2] 0.06% | viability increase [3] 0.13% | viability [4] 96.1% | viability [5] 94.6% | inhibition [6] 0.35% | RAM network inhibition [7] -0.58%

CCC(=O)NCc1nc2ccccc2n1Cc1ccccc1F
inactive: growth inhibition [1] -7.37% | growth inhibition [2] -27% | viability increase [3] -0.04% | viability [4] 99.1% | viability [5] 99.2% | inhibition [6] 0.885% | RAM network inhibition [7] 2.45%

CC1CCc2nn(CC(=O)Nc3c(F)cc(F)cc3Br)cc2C1 (configuration not stated)
inactive: growth inhibition [1] -5.22% | growth inhibition [2] -6.17% | viability increase [3] 2.17% | viability [4] 102% | viability [5] 90.3% | inhibition [6] 1.84% | RAM network inhibition [7] 1.57%

COc1ccc(-c2cc(C(F)(F)F)nc(N3CCN(C)CC3)n2)cc1
inactive: growth inhibition [1] 1.48% | growth inhibition [2] -4.37% | viability increase [3] -5.32% | viability [4] 33.7% | viability [5] 42.9% | inhibition [6] 1.43% | RAM network inhibition [7] 4.04%

Cc1c(Cl)cccc1NC(=O)CN1C(=O)CSc2ncccc21
inactive: growth inhibition [1] -2.14% | growth inhibition [2] -0.53% | viability increase [3] -1.13% | viability [4] 97.6% | viability [5] 89.5% | inhibition [6] -0.01% | RAM network inhibition [7] -0.13%

CSC1=C(C#N)C(c2ccc(C(C)C)cc2)CC(=O)N1 (configuration not stated)
inactive: growth inhibition [1] -4.75% | growth inhibition [2] -18.3% | viability increase [3] 0.04% | viability [4] 99.6% | viability [5] 91% | inhibition [6] 2% | RAM network inhibition [7] 1.87%

Cc1sc2ncnc(NCc3ccco3)c2c1C
inactive: growth inhibition [1] 4.72% | growth inhibition [2] 6.04% | viability increase [3] -6.03% | viability [4] 55.6% | viability [5] 62.3% | inhibition [6] 1.61% | RAM network inhibition [7] 6.13%

Cc1cc2ccccc2n1CCNC(=O)c1cccs1
inactive: growth inhibition [1] 0.02% | growth inhibition [2] 7.93% | viability increase [3] -2.29% | viability [4] 92.6% | viability [5] 91.4% | inhibition [6] 1.69% | RAM network inhibition [7] 3.36%

N#CC1=C(O)CCCn2c1nc1ccccc1c2=O
inactive: growth inhibition [1] -3.3% | growth inhibition [2] -18% | viability increase [3] -0.39% | viability [4] 97% | viability [5] 97% | inhibition [6] 2.41% | RAM network inhibition [7] 0.01%

Cc1ccccc1-n1c(C)nc2ccccc21
inactive: growth inhibition [1] -17.5% | growth inhibition [2] -1.88% | viability increase [3] -0.13% | viability [4] 95.9% | viability [5] 93.7% | inhibition [6] 1.79% | RAM network inhibition [7] 1.56%

O=C(NC1CCN(C(=O)N2c3ccccc3Sc3ccccc32)CC1)c1ccco1
inactive: growth inhibition [1] -3.83% | growth inhibition [2] -13.8% | viability increase [3] -3.6% | viability [4] 65.1% | viability [5] 59.7% | inhibition [6] -0.48% | RAM network inhibition [7] 4.1%

CCOC(=O)c1sc(NC(=O)c2ccc3ncsc3c2)nc1C
inactive: growth inhibition [1] -5.17% | growth inhibition [2] 0.14% | viability increase [3] -2.47% | viability [4] 84.2% | viability [5] 82.8% | inhibition [6] 2.75% | RAM network inhibition [7] 5.36%

O=S(=O)(NCc1csc(-c2ccccc2)n1)c1ccc(Cl)s1
inactive: growth inhibition [1] -17.6% | growth inhibition [2] -16.7% | viability increase [3] -0.6% | viability [4] 96.9% | viability [5] 102% | inhibition [6] 0.21% | RAM network inhibition [7] 5.99%

O=C1C2CCCN2C(c2cccc(F)c2)N1c1cccc(Cl)c1 (configuration not stated)
inactive: growth inhibition [1] -10.5% | growth inhibition [2] 1.77% | viability increase [3] -0.22% | viability [4] 108% | viability [5] 99% | inhibition [6] 0.56% | RAM network inhibition [7] -0.05%

Cc1cc(NC(=O)CSc2cn(C)c3ccccc23)no1
inactive: growth inhibition [1] -8.73% | growth inhibition [2] 4.95% | viability increase [3] -2.87% | viability [4] 97.6% | viability [5] 99.1% | inhibition [6] 0.48% | RAM network inhibition [7] 1.44%

COC(=O)c1ccc(N2CCOCC2)c(NC(=O)Nc2cccc(OC)c2)c1
inactive: growth inhibition [1] -14.5% | growth inhibition [2] -8.03% | viability increase [3] -5.3% | viability [4] 84.4% | viability [5] 77.1% | inhibition [6] 1.09% | RAM network inhibition [7] 5.95%

COc1ccccc1C1NC(=O)NC(C)=C1C(=O)OC1CCCCC1 (configuration not stated)
inactive: growth inhibition [1] -4.16% | growth inhibition [2] -6.71% | viability increase [3] 0.87% | viability [4] 97.5% | viability [5] 92.3% | inhibition [6] 2.65% | RAM network inhibition [7] 2.9%

COC(=O)C1=CN(C)C=C(C(=O)OC)C1c1ccsc1
inactive: growth inhibition [1] -5% | growth inhibition [2] -4.37% | viability increase [3] -0.22% | viability [4] 104% | viability [5] 89.3% | inhibition [6] 1.96% | RAM network inhibition [7] 0.41%

COc1ccc(NC(=O)[C@H](CCS(C)(=O)=O)N2Cc3ccccc3C2=O)c(OC)c1
inactive: growth inhibition [1] -0.525% | growth inhibition [2] -0.57% | viability increase [3] 0.69% | viability [4] 104% | viability [5] 100% | inhibition [6] 2.29% | RAM network inhibition [7] 1.93%

O=C(COC(=O)C1(c2ccccc2F)CCCC1)N1CCN(C(=O)c2ccco2)CC1
inactive: growth inhibition [1] -13.4% | growth inhibition [2] -13.8% | viability increase [3] -2.48% | viability [4] 87.3% | viability [5] 95.4% | inhibition [6] 0.995% | RAM network inhibition [7] 1.19%

COc1ccc(NC(=O)CN(c2cc(C)cc(C)c2)S(=O)(=O)c2c(C)n[nH]c2C)cc1
inactive: growth inhibition [1] -9.19% | growth inhibition [2] -1.92% | viability increase [3] -2.97% | viability [4] 102% | viability [5] 94.6% | inhibition [6] 0.955% | RAM network inhibition [7] 5.46%

Cc1ccccc1Cn1c(CN2CCN(C(=O)c3ccco3)CC2)nc2c1c(=O)n(C)c(=O)n2C
inactive: growth inhibition [1] 1.26% | growth inhibition [2] -4.52% | viability increase [3] -4.75% | viability [4] 94.1% | viability [5] 95.7% | inhibition [6] 0.335% | RAM network inhibition [7] 1.2%

CCOc1ccc(-c2cc(CCCC(=O)NCc3ccco3)no2)cc1
inactive: growth inhibition [1] -2.19% | growth inhibition [2] -4.02% | viability increase [3] -2.79% | viability [4] 86.5% | viability [5] 88% | inhibition [6] 0.22% | RAM network inhibition [7] 1.77%

O=S(=O)(c1ccc(N2CC=C(c3ccccc3)CC2)nc1)N1CCCC1
inactive: growth inhibition [1] -6.39% | growth inhibition [2] -12.5% | viability increase [3] -7% | inhibition [6] 2.18% | RAM network inhibition [7] 2.69%
active: viability [4] 4.45% | viability [5] 3.3%

COc1ccc(OC)c(C2=Nn3c(nnc3-c3ccncc3)SC2)c1
inactive: growth inhibition [1] 0.735% | growth inhibition [2] 11.2% | viability increase [3] -2.51% | viability [4] 78.1% | viability [5] 71.1% | inhibition [6] 0.84% | RAM network inhibition [7] 5.82%

Cc1nnc(NC(=O)CSc2nnc(CNC(=O)c3ccccc3)n2-c2ccccc2)s1
inactive: growth inhibition [1] -5% | growth inhibition [2] -0.57% | viability increase [3] 0% | viability [4] 96.1% | viability [5] 96.5% | inhibition [6] 3% | RAM network inhibition [7] 3.59%

Cc1cccc(NC(=O)CN2CCN(CC(=O)Nc3cccc(C)c3)CC2)c1
inactive: growth inhibition [1] -14.3% | growth inhibition [2] -10% | viability increase [3] -4.48% | viability [4] 90.1% | viability [5] 98% | inhibition [6] 0.165% | RAM network inhibition [7] 2.17%

O=C(CC(c1ccccc1)c1ccccc1)Nc1ncn[nH]1
inactive: growth inhibition [1] -5.6% | growth inhibition [2] 9.86% | viability increase [3] 4.51% | viability [4] 100% | viability [5] 90.1% | inhibition [6] -0.035% | RAM network inhibition [7] 3.78%

CCCN(CCC)CCCNC(=O)c1cc2c(=O)n(C)c3ccccc3c2n1C
inactive: growth inhibition [1] -3.03% | growth inhibition [2] -4.35% | viability increase [3] -6.97% | viability [4] 72.5% | viability [5] 77.1% | inhibition [6] 1.22% | RAM network inhibition [7] 3.47%

O=C(C1CC(c2ccc(F)cc2)=NO1)N1CCN(c2ccccc2)CC1 (configuration not stated)
inactive: growth inhibition [1] 1.07% | growth inhibition [2] -3.47% | viability increase [3] -0.13% | viability [4] 99.1% | viability [5] 95.6% | inhibition [6] 1.23% | RAM network inhibition [7] 3.67%

Cc1sc2nc(SCC(=O)N3CCOCC3)[nH]c(=O)c2c1C
inactive: growth inhibition [1] -1.58% | growth inhibition [2] -1.96% | viability increase [3] -1.93% | viability [4] 105% | viability [5] 92.2% | inhibition [6] 1.8% | RAM network inhibition [7] 2.17%

CC1(C)CC(=O)c2c(Cc3ccccc3)n[nH]c2C1
inactive: growth inhibition [1] 0.375% | growth inhibition [2] -8.27% | viability increase [3] -1.7% | viability [4] 98.3% | viability [5] 90.5% | inhibition [6] 2.2% | RAM network inhibition [7] -0.11%

CN(C)c1ccc(C2C3C(=O)NC(=O)C3ON2c2ccc(Cl)cc2)cc1 (configuration not stated)
inactive: growth inhibition [1] -0.19% | growth inhibition [2] 2.37% | viability increase [3] -0.83% | viability [4] 102% | viability [5] 98.6% | inhibition [6] 0.735% | RAM network inhibition [7] 4.07%

C=CCn1c(SCCC#N)nnc1-c1ccncc1
inactive: growth inhibition [1] -5.01% | growth inhibition [2] -18.7% | viability increase [3] -3.07% | viability [4] 100% | viability [5] 93.4% | inhibition [6] 1.88% | RAM network inhibition [7] -0.94%
